Compound activity (PubChem BioAssay)
Sampled rows, rich in hits. Any-hit rate of the full collection: about 11%.
M1 antagonist: antagonists of rat M1 muscarinic receptor | B-score at 10 µM | hit rate 3.4% among 64,000 | Muscarinic acetylcholine receptor M1 (Rattus norvegicus), P08482 | CHO-M1 cells, Fluo-4 calcium, ACh EC80 antagonist mode; active compounds read low;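 active = calcium fluorescence response, raw or row-and-column corrected B-score, differing from the plate sample mean either way at a set confidence level, mostly lower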
SF-1 act: activators of human SF-1, primary screen, cell-based, CHO-K1, Gal4-SF-1 LBD, luciferase luminescence; Steroidogenic factor 1 (Homo sapiens), Q13285; CHO-K1 Gal4-SF-1 LBD luciferase reporter; % increase over DMSO SF-1-specific signal; activation, % at 10 µM; hit rate 1.9% among 65,000;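 active = activation above the mean activation of all tested compounds plus 3 SD, cut at about 50% in these data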
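Test system: transient Gal4-SF-1 LBD reporter, CHO-K1; Amount: 4,000 CHO-K1 cells per well; Doses: 10 µM only; Timing: compound exposure 20 h at 37 °C; Signal: luciferase light emission; Read-out basis: percent activation relative to DMSO median and mock-transfected background; Control set: DMSO negative control and −SF1 background wells; Replicates: one test per compound.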
M1 agonist: M1 muscarinic receptor agonists, primary screen, CHO-M1 cells, Fluo-4 calcium, agonist mode | Fluo-4 calcium fluorescence; active compounds read high | B-score at 10 µM | AID 626, 2007 | Muscarinic acetylcholine receptor M1 | hit rate 3% among 64,000;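 active = fluorescence rise, raw or as B-score row- and column-corrected plate score, outside the 99.7% band of its plate's samples, either direction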
Htt clearance: clearance of mutant huntingtin inclusions, primary screen, imaging, HeLa Exon1htt(103Q)mCFP, confocal imaging; hit rate 0.42% among 47,000; aggregate imaging; zero = plate's median compound well; inhibition, % at 1.5 µM; AID 853, 2007;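 active = inhibition of aggregate fluorescence above about 70%, also judged a hit by eye on the cell image, limit read from the data, passing the limit was not always enough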;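 note: cells exposed to compound for three days before fixation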
D1 allo mod: D1 CRE-luciferase signal change, two-sided – cell-based, HEK293 D1, dopamine EC30, D1 allosteric modulator project, primary screen. dopamine EC30 potentiation; actives deviate in either direction. hit rate 5.9% among 58,000. D(1A) dopamine receptor (Homo sapiens), P21728. AID 641, 2007. B-score at 10 µM;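 active = luminescence count or its row- and column-corrected plate score outside the 99.7% band of the plate's sample wells, on either side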
RORa activator: activators of orphan receptor RORA, primary screen, cell-based, luminescence. Nuclear receptor ROR-alpha (Homo sapiens), P35398. CHO-K1 Gal4-RORA LBD luciferase reporter; percent increase over mock-subtracted basal signal. activation, % at 10 µM. hit rate 1.5% among 65,000;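 active = activation above the mean of all tested compounds plus 3 SD, cut at about 49% in these data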;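 note: 0% = DMSO-treated RORA cells and 100% = added signal equal to DMSO minus mock-transfected cells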
Target sequence (P35398 whole entry, looked up, the tested form may be a part): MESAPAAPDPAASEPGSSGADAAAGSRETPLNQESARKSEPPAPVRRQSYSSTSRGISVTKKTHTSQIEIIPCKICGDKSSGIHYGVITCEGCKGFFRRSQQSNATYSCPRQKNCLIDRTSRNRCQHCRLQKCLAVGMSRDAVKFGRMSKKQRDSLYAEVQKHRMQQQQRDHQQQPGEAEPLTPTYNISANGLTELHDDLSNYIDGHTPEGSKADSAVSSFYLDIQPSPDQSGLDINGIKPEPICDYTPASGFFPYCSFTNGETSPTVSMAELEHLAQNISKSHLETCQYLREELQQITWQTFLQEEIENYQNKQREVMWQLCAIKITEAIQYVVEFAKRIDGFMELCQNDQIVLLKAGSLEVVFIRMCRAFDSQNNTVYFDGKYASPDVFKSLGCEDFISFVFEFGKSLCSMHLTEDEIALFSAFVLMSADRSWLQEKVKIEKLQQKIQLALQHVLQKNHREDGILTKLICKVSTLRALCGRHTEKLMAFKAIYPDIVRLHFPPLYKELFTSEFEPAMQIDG
D1 PAM confirm: D1 receptor positive allosteric modulators, retest, confirmation, cell-based, HEK293 D1, CRE-luciferase, duplicate; AID 642, 2007; shares compounds with D1 allo mod; luminescence at 10 µM; hit rate 88% among 2,200; dopamine EC30 potentiation; active compounds read high;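 active = luminescence in either of two replicates above the same-plate mean plus 3 SD of the low-dose dopamine control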
D1 no dopamine: D1 receptor agonism without dopamine, confirmation, mechanism study for D1 allosteric modulator project, cell-based, HEK293 D1, CRE-luciferase, secondary assay 1; shares compounds with D1 allo mod; AID 646, 2007; luminescence, no dopamine; active compounds read high; luminescence at 10 µM; hit rate 0.8% among 1,900; in the data active = luminescence above about 3900
Isoprot counter: alters isoproterenol CRE-luciferase response in HEK293 cells; HEK293 D1 CRE-luciferase, isoproterenol EC30 counter-screen; shares compounds with D1 allo mod; calls only at 10 µM; hit rate 63% among 2,200; AID 647;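 active = luminescence in either replicate above plate mean of wells with a partly effective reference agonist dose plus 3 SD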;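 note: isoproterenol raises cAMP through native beta-adrenoceptor Gs so signal bypasses D1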
The depositor's hits bear a star; i = inactive; ? = inconclusive; · = no result given; + = active, no number.

SMILES | M1 antagonist | SF-1 act | M1 agonist | Htt clearance | D1 allo mod | RORa activator | D1 PAM confirm | D1 no dopamine | Isoprot counter
COc1cccc2cc(C(=O)N(C)C3CCN(C)CC3)c(=O)oc12 | -0.0212 | -4.4 | -0.904 | · | 0.357 | -4.0 | · | · | ·
O=C1CC(c2ccsc2)c2cc3c(cc2N1)OCCO3 (configuration not stated) | 0.616 | -10.1 | 0.658 | · | 5.81* | -11.4 | 14472* | 1508 | i
COc1cc2c(cc1OC)-c1cc(NC3CC3)nc(=O)n1CC2 | -0.00957 | 11.6 | -1.05 | · | 5.67* | -1.7 | 14400* | 1568 | +
O=C(NCc1ccco1)C(c1ccc(F)cc1)N(CC1CCCO1)C(=O)Cn1nnc2ccccc21 (configuration not stated) | 0.498 | -8.2 | 0.444 | · | -0.0745 | 8.6 | · | · | ·
CSc1nc(NCC(C)C)nc(N2CCOCC2)n1 | 0.0736 | -2.4 | -0.00301 | · | 8.76* | 3.8 | 26752* | 1652 | +
Cc1cc(NC(=O)c2cc(-c3ccccn3)nc3ccccc23)no1 | -1.19 | -6.8 | -0.352 | · | · | 7.7 | · | · | ·
COc1ccc(CNC(=O)c2c(O)c3cccc4c3n(c2=O)CCC4)cc1OC | 0.854 | 4.5 | 1.32 | · | 6.25* | -15.2 | 10888* | 1696 | +
CCOC(=O)c1cc2c(=O)n3ccccc3nc2n(CC(C)C)c1=NC(=O)c1ccco1 | -0.767 | 18.1 | -0.0146 | · | 8.31* | -2.8 | 18960* | 1364 | +
Cc1ccc(N(Cc2ccco2)C(=O)c2cccc(S(=O)(=O)N(C)C)c2)cc1 | 0.953 | -12.1 | -0.156 | -29.3 | 2.96* | -5.5 | 11896* | 1544 | +
CCOC(=O)N1CCN(C(=O)CCCn2c(=S)[nH]c3ccccc3c2=O)CC1 | 1.38 | 6.3 | 0.315 | 13.2 | 3.13* | -11.0 | 8792* | 1740 | i
N#Cc1nc(-c2ccccc2F)oc1NCc1ccccc1 | -0.411 | 18.4 | 0.616 | · | 7.87* | 3.0 | 14936* | 1516 | +
O=S(=O)(c1ccccc1C(F)(F)F)N1CCOCC1 | 0.207 | -13.8 | -0.44 | · | 4.88* | 9.7 | 4520 | 1508 | i
Cc1cc(NC(=O)CSc2ccc3nnc(-c4cccs4)n3n2)no1 | 0.208 | -3.5 | -0.278 | 17.9 | 1.08 | 13.1 | · | · | ·
CCCOc1ccc(C(=O)Nc2ccc(N3CCN(C(C)=O)CC3)cc2)cc1 | 0.00631 | 10.8 | 0.87 | 2.4 | 3* | 17.5 | 6192 | 1528 | i
c1ccc(Cc2nnc3sc(-c4ccncc4)nn23)cc1 | 0.114 | 4.9 | 1.17 | -12.9 | 1.63 | -21.1 | · | · | ·
COc1ccc(CCn2c(C)cc3c(c2=O)C(c2ccc4c(c2)OCO4)C(C#N)=C(N)O3)cc1OC (configuration not stated) | -0.208 | 47.4 | -0.0631 | · | 10.8* | 17.1 | 14224* | 1632 | +
Cc1cccc(CCNC(=O)c2nnc(Cc3ccc(Cl)cc3)o2)c1 | 0.00517 | 13.2 | -0.0236 | · | 0.0287 | -0.5 | · | · | ·
CCOC(=O)c1c(C)oc2cc(Br)c(O)c(Br)c12 | 0.368 | 9.3 | 0.419 | · | 7.91* | 15.9 | 9840* | 1808 | i
c1ccc(Cn2c(CSc3nnnn3-c3ccccc3)nc3ccccc32)cc1 | -0.895 | -2.3 | 0.173 | 18.0 | 0.0657 | -0.6 | · | · | ·
Cc1ccccc1Cn1c(=N)n(CC(=O)c2ccco2)c2ccccc21 | -0.583 | -2.2 | -0.421 | 32.4 | -1.92 | -22.8 | · | · | ·
Cn1c(=O)c2cc(S(=O)(=O)N3CCC(c4ccccc4)CC3)ccc2n(C)c1=O | 0.337 | 4.6 | 0.854 | -2.1 | -0.0162 | -9.8 | · | · | ·
FC(F)(F)c1nnc2ccc(N3CCCCCC3)nn12 | -1.75 | 4.1 | -0.747 | 48.9 | 3.46* | -13.7 | 8220* | 1432 | +
COc1ccccc1NC(=O)N(C1CCCC1)C1CCN(C(C)=O)CC1 | 0.148 | 28.0 | 0.373 | -60.4 | -0.287 | -2.4 | · | · | ·
CC(c1nc2ccccc2o1)N1C(=O)c2ccccc2C1=O (configuration not stated) | · | · | · | 36.5 | · | · | · | · | ·
CSc1nsc(SCC(=O)Nc2ccccn2)n1 | -0.142 | 8.4 | -0.706 | -3.7 | -0.0295 | -5.4 | · | · | ·
SMILES | M1 antagonist | SF-1 act | M1 agonist | Htt clearance | D1 allo mod | RORa activator | D1 PAM confirm | D1 no dopamine | Isoprot counter
Cc1cc(Br)c2c(c1)=C(c1sc(N3CCCCCC3)nc1O)C(=O)N=2 | 1.78 | 50.3* | 1.1 | · | 5.98* | 33.9 | 18480* | 1764 | i
Cc1ccc(C(=O)C2=C(O)C(=O)N(c3ncccn3)C2c2cccc(Cl)c2)o1 (configuration not stated) | 0.189 | -9.9 | 0.146 | · | · | -5.4 | · | · | ·
O=C(CCCn1c(=O)c2ccccc2n(Cc2ccccc2)c1=O)NCc1ccco1 | 0.0895 | 18.4 | -0.0659 | 19.0 | 2.99* | 2.1 | 8576* | 1680 | +
CN1CCN(CCCNC(=O)c2cn(C3CCCCC3)c(=O)c3c2c2ccccc2n3C)CC1 | 0.359 | -9.7 | -0.435 | -0.3 | -0.0648 | 2.5 | · | · | ·
Cc1ccc(Cn2c(=O)n(Cc3ccco3)c(=O)c3ccccc32)cc1 | 1.08 | 0.7 | 0.0189 | · | 12.1* | 8.7 | 15080* | 1628 | +
COc1ccc2ncn(-c3ccccc3)c2c1 | -0.0361 | -5.2 | -0.00421 | 75.4* | 5.15* | -30.2 | 8964* | 1568 | i
CCn1cc(C(=O)OCC(=O)OC2CC(C)CCC2C(C)C)c(=O)c2ccc(C)nc21 (configuration not stated) | -0.154 | -7.0 | -0.443 | · | 6.39* | -11.2 | 9780* | 1408 | i
CSc1nsc(SCC(=O)N2CCCc3ccccc32)n1 | -0.443 | -19.9 | 0.298 | 20.0 | 0.929 | -19.1 | · | · | ·
COc1c(S(=O)(=O)N2CCCC2)ccc(Cl)c1Cl | -0.00545 | -5.3 | 0.0257 | ? | 5.41* | 4.8 | 10616* | 1728 | +
Cc1ccc(S(=O)(=O)N(CCC(=O)O)Cc2ccc(Cl)cc2)cc1 | · | · | · | -12.2 | · | · | · | · | ·
O=C(NCCC(=O)N1CCNC1=O)OCc1ccccc1 | · | -2.0 | · | -14.2 | 0.424 | -23.7 | · | · | ·
Cc1nn(CCC(=O)O)c2nc(-c3cccnc3)cc(C(F)(F)F)c12 | 0.0107 | -3.3 | 0.406 | 26.0 | 5.38* | 3.3 | 8896* | · | i
COC(=O)c1[nH]c2ccccc2c1NC(=O)CN1CCCCCC1 | -0.547 | -5.2 | -0.615 | -4.1 | -0.84 | -2.0 | · | · | ·
O=C(NCc1cccc(C(F)(F)F)c1)C1CC(c2c(Cl)cccc2Cl)=NO1 (configuration not stated) | · | · | · | 0.2 | · | · | · | · | ·
